Source: ChEMBL document CHEMBL5370602, “Structure-Based Design of a Lead Compound Derived from Natural Schweinfurthins with Antitumor Properties That Target Oxysterol-Binding Protein” (J Med Chem, 2023)
Calls of active or inactive are those of the source. The calls are words filed in the database; no cut-off is given here.

What was measured:
[1] = target: mTORC1 (Homo sapiens) (UniProt P42345+Q8N122+Q9BVC4); assay: Inhibition of mTORC1 signalling in human U-87 MG cells assessed as decrease in S6K phosphorylation at T389 residue at 0.05 to 1 uM incubated for 48 hrs by Western blot analysis; type: cell-based
mTORC1 (Homo sapiens), sequence (Q8N122 whole entry, looked up, other chains not shown): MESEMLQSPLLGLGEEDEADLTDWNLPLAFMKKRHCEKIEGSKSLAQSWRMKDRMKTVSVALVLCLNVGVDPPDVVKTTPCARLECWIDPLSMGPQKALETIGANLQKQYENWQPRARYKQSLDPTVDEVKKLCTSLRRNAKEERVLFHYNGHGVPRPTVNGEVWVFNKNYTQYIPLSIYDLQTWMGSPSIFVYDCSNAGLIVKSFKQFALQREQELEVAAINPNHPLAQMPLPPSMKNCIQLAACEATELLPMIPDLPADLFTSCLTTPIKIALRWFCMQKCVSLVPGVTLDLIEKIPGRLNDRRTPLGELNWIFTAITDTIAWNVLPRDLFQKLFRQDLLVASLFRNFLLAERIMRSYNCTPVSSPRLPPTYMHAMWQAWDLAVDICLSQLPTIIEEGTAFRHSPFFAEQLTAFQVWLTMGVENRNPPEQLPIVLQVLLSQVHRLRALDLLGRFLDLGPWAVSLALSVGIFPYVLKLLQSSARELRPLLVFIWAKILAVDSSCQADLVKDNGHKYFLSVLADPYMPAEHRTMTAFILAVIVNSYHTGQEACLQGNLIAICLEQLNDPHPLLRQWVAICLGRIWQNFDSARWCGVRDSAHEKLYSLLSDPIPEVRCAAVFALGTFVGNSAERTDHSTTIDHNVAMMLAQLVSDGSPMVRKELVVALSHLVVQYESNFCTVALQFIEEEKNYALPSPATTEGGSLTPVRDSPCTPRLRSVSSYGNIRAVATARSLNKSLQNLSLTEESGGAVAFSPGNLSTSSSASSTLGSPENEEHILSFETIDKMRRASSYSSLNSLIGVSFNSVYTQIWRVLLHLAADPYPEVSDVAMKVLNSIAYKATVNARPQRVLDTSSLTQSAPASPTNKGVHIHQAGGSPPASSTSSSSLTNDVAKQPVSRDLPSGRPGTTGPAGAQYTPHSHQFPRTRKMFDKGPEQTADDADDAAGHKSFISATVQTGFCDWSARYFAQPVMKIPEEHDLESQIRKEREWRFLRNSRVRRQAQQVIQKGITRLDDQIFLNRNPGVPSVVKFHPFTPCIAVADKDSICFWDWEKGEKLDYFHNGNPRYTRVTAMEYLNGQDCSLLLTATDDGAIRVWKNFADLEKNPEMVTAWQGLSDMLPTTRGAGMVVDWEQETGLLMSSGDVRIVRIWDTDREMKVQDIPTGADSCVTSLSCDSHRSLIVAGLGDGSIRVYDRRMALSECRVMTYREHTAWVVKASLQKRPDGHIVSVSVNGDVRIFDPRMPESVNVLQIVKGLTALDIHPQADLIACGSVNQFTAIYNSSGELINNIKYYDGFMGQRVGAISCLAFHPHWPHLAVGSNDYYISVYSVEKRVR
mTORC1 (Homo sapiens), sequence (Q9BVC4 whole entry, looked up, other chains not shown): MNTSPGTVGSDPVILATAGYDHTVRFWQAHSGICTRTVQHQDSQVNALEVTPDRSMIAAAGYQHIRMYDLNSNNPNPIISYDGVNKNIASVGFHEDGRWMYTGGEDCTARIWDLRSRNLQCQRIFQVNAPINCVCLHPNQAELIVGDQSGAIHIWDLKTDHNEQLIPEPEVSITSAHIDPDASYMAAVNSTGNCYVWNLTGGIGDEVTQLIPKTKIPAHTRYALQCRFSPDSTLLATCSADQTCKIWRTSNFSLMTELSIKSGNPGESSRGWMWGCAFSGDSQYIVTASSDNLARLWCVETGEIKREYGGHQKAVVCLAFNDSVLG
Method in brief: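 U-87 MG cells cultured two days, then exposed 48 h to increasing doses. Lysed in RIPA with protease inhibitors; 5 µg protein run on 4-20% SDS gels and transferred to PVDF. Probed for phospho/total AKT, S6, S6K, P62 and LC3, detected by ECL. Band intensities normalized to β-actin.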

[2] = tested on: U-87 MG; assay: Antiproliferative activity against human U-87 MG cells assessed as inhibition of cell proliferation incubated for 72 hrs by CellTiter-Glo luminescent assay; type: functional, cell-based, U-87MG ATCC
Method in brief: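 A549 in RPMI 1640 and U-87MG in DMEM, each with 10% FCS and 1% glutamine, at 37 °C and 5% CO₂. Cells seeded at 3000/well, dosed the next day, treated 72 h. Viability read by CellTiter-Glo luminescence with DMSO-treated cells set to 100%. IC50 taken from survival curves over three independent experiments.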

[3] = Toxicity in immunodeficient nude mouse model xenografted with high alert medicated patient derived human GBM1 cells assessed as clinical symptoms at 50 mg/kg,ip QD for 17 days; type: organism-based; details: in vivo, 408 h, time 17 day
Method in brief: (§1)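 Female athymic nude mice bearing subcutaneous GBM1-HAM PDX fragments (20 mm³); treatment began day 11 post-implant at tumour volumes 75-196 mm³, 10 per group. Compound i.p. daily in cyclodextrin vehicle (17 days alone, 27 days in combination); temozolomide 42 mg/kg p.o. daily for 5 days in PBS/glucose/Tween 80. Calliper volumes three times weekly; body weight and clinical signs monitored.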

[4] = Antitumor activity in high alert medicated patient derived human GBM1 cells xenografted in immunodeficient nude mouse model assessed as change in tumor volume at 20 mg/kg,ip QD cotreatment with Temozolomide at 42 mg/kg,po QD and measured after 11 days relative to control; type: functional; details: time 11 day; method in brief: as §1
[5] = Drug uptake in human hTERT-RPE1 cells assessed as drug co-localization with OSBP perinuclear region of cell incubated for 30 mins by immunofluorescence analysis; type: ADME, cell-based; details: tert-rpe1, 0.5 h
Method in brief: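 hTERT-RPE-1 cells incubated 30 min with compound, then fixed (4% paraformaldehyde, 0.1% glutaraldehyde, 10 min), quenched with 50 mM NH₄Cl and permeabilized in saponin 0.05%/BSA 0.2%. Immunolabeled for OSBP and TGN-46. Compound imaged directly by UV-adapted widefield fluorescence (excitation 330, emission 410 nm).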

[6] = target: T1, Oxysterol-binding protein 1 (Homo sapiens) (UniProt P22059); assay: Inhibition of human OSBP in human hTERT-RPE1 cells assessed as increase in OSBP recruitment at TGN and measured after 4 hrs by confocal microscopy; type: cell-based
T1 sequence (whole entry): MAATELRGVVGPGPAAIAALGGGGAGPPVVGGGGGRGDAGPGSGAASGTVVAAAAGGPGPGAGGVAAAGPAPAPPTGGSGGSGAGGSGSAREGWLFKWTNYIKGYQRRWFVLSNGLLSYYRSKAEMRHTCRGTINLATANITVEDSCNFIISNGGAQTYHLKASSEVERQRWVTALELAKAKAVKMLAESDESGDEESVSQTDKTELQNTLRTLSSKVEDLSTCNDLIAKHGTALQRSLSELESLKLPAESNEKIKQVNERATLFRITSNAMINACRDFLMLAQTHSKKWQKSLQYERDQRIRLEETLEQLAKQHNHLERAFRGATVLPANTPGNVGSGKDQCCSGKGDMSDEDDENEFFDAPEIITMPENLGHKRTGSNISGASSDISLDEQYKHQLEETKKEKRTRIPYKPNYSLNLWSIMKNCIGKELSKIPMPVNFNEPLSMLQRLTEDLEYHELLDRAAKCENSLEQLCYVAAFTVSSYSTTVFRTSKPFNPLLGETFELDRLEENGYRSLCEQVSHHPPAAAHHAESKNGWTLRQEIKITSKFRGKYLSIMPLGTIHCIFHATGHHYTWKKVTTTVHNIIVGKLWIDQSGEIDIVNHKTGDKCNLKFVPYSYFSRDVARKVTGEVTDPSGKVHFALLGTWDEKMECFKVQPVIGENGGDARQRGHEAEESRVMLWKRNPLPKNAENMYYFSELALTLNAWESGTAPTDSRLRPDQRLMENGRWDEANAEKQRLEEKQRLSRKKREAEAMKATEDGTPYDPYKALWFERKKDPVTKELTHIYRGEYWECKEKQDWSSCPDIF

[7] = Toxicity in immunodeficient nude mouse model xenografted with high alert medicated patient derived human GBM1 cells assessed as clinical symptoms at 20 mg/kg,ip QD for 27 days cotreatment with Temozolomide at 42 mg/kg,po QD for 5 days; type: organism-based; details: in vivo, 648 h, time 27 day; method in brief: as §1
[8] = Antitumor activity in high alert medicated patient derived human GBM1 cells xenografted in immunodeficient nude mouse model assessed as tumor growth inhibition at 50 mg/kg,ip QD cotreatment with Temozolomide at 42 mg/kg,po QD and measured from 9 to 11 days; type: functional; method in brief: as §1

inhibition [1]: Dose-Dependent Effect
IC50 [2]: 12.4 nM
Drug uptake [5]: Active
inhibition [6]: inactive
SMILES: CC1(C)CCc2c(O)cc(/C=C/c3cc(O)c4c(c3)C[C@@H]3C(C)(C)[C@H](OC=O)CC[C@@]3(C)O4)cc2O1
Activity [3]: Non-Toxic
Activity [4]: 396.24%
Activity [7]: Non-Toxic
TGDI at 50 mg/kg [8]: 2.07%
